Test results: ChEMBL document CHEMBL3745632, “Development of a novel sulfonate ester-based prodrug strategy” (Bioorg Med Chem Lett, 2016); call rule not given here

Tests used:
[1] = Drug level in HEPES buffer treated with 200 uM (S)-4-(trifluoromethyl)phenyl 3-(2-amino-4-methylpentanamido)propane-1-sulfonate in presence of aeromonas proteolytica aminopeptidase by spectrophotometry; assay type: ADME; conditions: vibrio proteolyticus
Method in brief: (§1)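 Each substrate (50 or 200 μM) was incubated with AAP (1.05 units/mL) in 50 mM HEPES (pH 8.0) containing 2% DMSO for varying periods. Release of the corresponding phenol was monitored over time.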

[2] = Inhibition of aeromonas proteolytica aminopeptidase at 5 uM incubated at pH 8 and 30 degC followed by addition of 50 uM L-leucine-p-nitroanilide substrate by spectrophotometry; conditions: vibrio proteolyticus, pH 8, 5 µM
Method in brief: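 The prodrug (5 μM) was preincubated with AAP (0.02 units/mL) at pH 8.0 and 30 °C for set times in 10 mM HEPES (pH 8.0) containing 2% DMSO. L-leucine-p-nitroanilide (50 μM) was then added, and its hydrolysis was followed at 25 °C by ΔAbs405 from released p-nitroaniline (ε405 = 10300). In the control, the prodrug was preincubated without enzyme, and AAP was added together with the substrate.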

[3] = Inhibition of aeromonas proteolytica aminopeptidase using L-leucine-p-nitroanilide as substrate by spectrophotometry; set-up: species or system Vibrio proteolyticus
[4] = Retention time of compound by HPLC analysis; assay type: physicochemical
Serum [5] = experiment: Drug level in human serum treated with 5 mM (S)-2-methylquinolin-8-yl 3-(2-amino-4-methylpentanamido)propane-1-sulfonate after 24 hrs by HPLC analysis; assay type: ADME, cell-free
[6] = Drug level in HEPES buffer treated with 50 uM (S)-2-methylquinolin-8-yl 3-(2-amino-4-methylpentanamido)propane-1-sulfonate in presence of aeromonas proteolytica aminopeptidase by spectrophotometry; assay type: ADME; conditions: vibrio proteolyticus; method in brief: as §1
[7] = Drug level in HEPES buffer treated with 2 mM (S)-2-methylquinolin-8-yl 3-(2-amino-4-methylpentanamido)propane-1-sulfonate for 12 hrs in presence of aeromonas proteolytica aminopeptidase by spectrophotometry; assay type: ADME; conditions: vibrio proteolyticus
Serum [8] = experiment: Metabolic stability in human serum assessed as compound decomposed at 5 mM by HPLC analysis; assay type: ADME; conditions: 5000 µM
[9] = Metabolic stability in CD1 mouse liver S9 fraction assessed as compound remaining at 5 mM by HPLC analysis; assay type: ADME, subcellular; conditions: read-out: Stability
Liver = experiment: Drug level in CD1 mouse liver S9 fraction treated with 5 mM (S)-2-methylquinolin-8-yl 3-(2-amino-4-methylpentanamido)propane-1-sulfonate after 3 hrs by HPLC analysis; assay type: ADME, subcellular; conditions: s9, 3 h
[10] = Drug metabolism in HEPES buffer assessed as aeromonas proteolytica aminopeptidase-mediated Isothiazolidine 1,1-dioxide formation at 200 uM by spectrophotometry; assay type: ADME; conditions: vibrio proteolyticus
[11] = Dissociation constant, pKa of the compound; assay type: physicochemical
[12] = Drug metabolism in HEPES buffer assessed as aeromonas proteolytica aminopeptidase-mediated 4-chlorophenol formation at 200 uM by spectrophotometry; assay type: ADME; conditions: vibrio proteolyticus; method in brief: as §1
[13] = Drug metabolism in HEPES buffer assessed as aeromonas proteolytica aminopeptidase-mediated 4-(trifluoromethyl)phenol formation at 200 uM by spectrophotometry; assay type: ADME; conditions: vibrio proteolyticus; method in brief: as §1
[14] = Drug level in HEPES buffer treated with 200 uM (S)-4-sulfamoylphenyl 3-(2-amino-4-methylpentanamido)propane-1-sulfonate in presence of aeromonas proteolytica aminopeptidase by spectrophotometry; assay type: ADME; conditions: vibrio proteolyticus; method in brief: as §1
[15] = Drug metabolism in HEPES buffer assessed as aeromonas proteolytica aminopeptidase-mediated compound hydrolysis at 2 mM by spectrophotometry; assay type: ADME; conditions: vibrio proteolyticus, 2000 µM
[16] = Drug metabolism in HEPES buffer assessed as aeromonas proteolytica aminopeptidase-mediated compound hydrolysis at 1.3 mM by spectrophotometry; assay type: ADME; conditions: vibrio proteolyticus, 1300 µM
[17] = Drug metabolism in HEPES buffer assessed as aeromonas proteolytica aminopeptidase-mediated 4-hydroxybenzenesulfonamide formation at 200 uM by spectrophotometry; assay type: ADME; conditions: vibrio proteolyticus; method in brief: as §1
[18] = Drug metabolism in HEPES buffer assessed as aeromonas proteolytica aminopeptidase-mediated 5-chloroquinolin-8-yl 3-chloropropane-1-sulfonate formation at 2 mM after 12 hrs by spectrophotometry; assay type: ADME; conditions: vibrio proteolyticus, 2000 µM
Serum [19] = experiment: Drug metabolism in human serum assessed as 2-methylquinolin-8-ol formation at 5 mM after 24 hrs by HPLC analysis; assay type: ADME, cell-free; conditions: 5000 µM
[20] = Drug metabolism in CD1 mouse S9 fraction assessed as 2-methylquinolin-8-yl 3-aminopropane-1-sulfonate formation at 5 mM after 3 hrs by HPLC analysis; assay type: ADME, Liver; conditions: s9, 3 h, 5000 µM
[21] = Drug metabolism in HEPES buffer assessed as aeromonas proteolytica aminopeptidase-mediated Isothiazolidine 1,1-dioxide formation at 2 mM after 12 hrs by spectrophotometry; assay type: ADME; conditions: vibrio proteolyticus, 2000 µM
[22] = Drug metabolism in HEPES buffer assessed as aeromonas proteolytica aminopeptidase-mediated Isothiazolidine 1,1-dioxide formation at 50 uM by spectrophotometry; assay type: ADME; conditions: vibrio proteolyticus
[23] = Drug metabolism in HEPES buffer assessed as aeromonas proteolytica aminopeptidase-mediated 2-methylquinolin-8-ol formation at 50 uM by spectrophotometry; assay type: ADME; conditions: vibrio proteolyticus; method in brief: as §1
Serum [24] = experiment: Drug metabolism in human serum assessed as 2-methylquinolin-8-yl 3-aminopropane-1-sulfonate formation at 5 mM after 24 hrs by HPLC analysis; assay type: ADME, cell-free; conditions: 5000 µM
[25] = Drug metabolism in HEPES buffer assessed as aeromonas proteolytica aminopeptidase-mediated 5-chloroquinolin-8-yl 4-chlorobutane-1-sulfonate formation at 2 mM after 12 hrs by spectrophotometry; assay type: ADME; conditions: vibrio proteolyticus, 2000 µM
[26] = Drug metabolism in HEPES buffer assessed as aeromonas proteolytica aminopeptidase-mediated 2-methylquinolin-8-ol formation at 2 mM after 12 hrs by spectrophotometry; assay type: ADME; conditions: vibrio proteolyticus, 2000 µM
[27] = Metabolic stability in human serum assessed as compound decomposed at 5 mM after 24 hrs by HPLC analysis; assay type: ADME; conditions: read-out: Drug metabolism
[28] = Drug level in HEPES buffer treated with 200 uM (S)-4-chlorophenyl 3-(2-amino-4-methylpentanamido)propane-1-sulfonate in presence of aeromonas proteolytica aminopeptidase by spectrophotometry; assay type: ADME; conditions: vibrio proteolyticus
Method in brief: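 Compound at 200 μM incubated for a given period with Aeromonas proteolytica aminopeptidase (1.05 units/mL) in 50 mM HEPES, pH 8.0, containing 2% DMSO. Liberation of the corresponding phenol was followed over time to evaluate the intramolecular cyclization rate k₂.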

Q: For `Oc1ccc(C(F)(F)F)cc1`, which Drug metabolism [1] is on record?
A: The Drug metabolism was “metabolite_detected”.

Q: For `CC(C)C[C@H](N)C(=O)NCCCCS(=O)(=O)Oc1ccc(Cl)c2cccnc12`, which “inhibition (INH)” value [2] is on record?
A: Its value is “Active”.

Q: Which Ki [3] does the source give for `Oc1ccc(Cl)c2cccnc12` [CLOXYQUIN] here?
A: The Ki was 190 nM.

Q: For `Cc1ccc2cccc(O)c2n1` [8-HYDROXY QUINALDINE], which Retention_time [4] is on record?
A: The Retention_time was 4.6 min.

Q: What about the Drug metabolism (Serum [5]) of the same molecule?
A: The Drug metabolism was “metabolite_detected”.

Q: And the Drug metabolism [6]?
A: Its Drug metabolism is “metabolite_detected”.

Q: And the Drug metabolism [7]?
A: Its Drug metabolism is “metabolite_detected”.

Q: Which Stability (Serum [8]) does the source give for `Cc1ccc2cccc(OS(=O)(=O)CCCN=[N+]=[N-])c2n1` here?
A: Its Stability is “Stable”.

Q: What about the Retention_time [4] of the same molecule?
A: The Retention_time was 17.5 min.

Q: And the remaining [9]?
A: The remaining was 88%.

Q: With `Cc1ccc2cccc(OS(=O)(=O)CCCN)c2n1` as the molecule, how does the Retention_time [4] read?
A: Its Retention_time is 6.5 min.

Q: What about the Drug metabolism (Liver) of the same molecule?
A: The Drug metabolism was “metabolite_detected”.

Q: And the Drug metabolism (Serum [5])?
A: The Drug metabolism was “metabolite_detected”.

Q: Which results are given for `CC(C)C[C@H](N)C(=O)NCCCS(=O)(=O)Oc1ccc(Cl)cc1`?
A: Drug metabolism [10]: metabolite_detected; pKa [11]: 9.6; Drug metabolism [12]: metabolite_detected

Q: Which results are given for `CC(C)C[C@H](N)C(=O)NCCCS(=O)(=O)Oc1ccc(C(F)(F)F)cc1`?
A: Drug metabolism [10]: metabolite_detected; Drug metabolism [13]: metabolite_detected; pKa [11]: 8.9

Q: With `NS(=O)(=O)c1ccc(O)cc1` as the molecule, how does the Drug metabolism [14] read?
A: Its Drug metabolism is “metabolite_detected”.

Q: With `Cc1ccc2cccc(OS(=O)(=O)CCCCNC(=O)[C@@H](N)CC(C)C)c2n1` as the molecule, how does the Drug metabolism [15] read?
A: The Drug metabolism was “metabolite_detected”.

Q: Which Drug metabolism [16] does the source give for `Cc1ccc2cccc(OS(=O)(=O)CCNC(=O)[C@@H](N)CC(C)C)c2n1` here?
A: Its Drug metabolism is “metabolite_detected”.

Q: Which Drug metabolism [17] does the source give for `CC(C)C[C@H](N)C(=O)NCCCS(=O)(=O)Oc1ccc(S(N)(=O)=O)cc1` here?
A: The Drug metabolism was “metabolite_detected”.

Q: And the Drug metabolism [10]?
A: Its Drug metabolism is “metabolite_detected”.

Q: And the pKa [11]?
A: Its pKa is 8.3.

Q: For `Cc1ccc2cccc(OS(=O)(=O)CCCNC(=O)[C@@H](N)CC(C)C)c2n1`, which Drug metabolism [18] is on record?
A: The Drug metabolism was “metabolite_notdetected”.

Q: What about the Drug metabolism (Serum [19]) of the same molecule?
A: The Drug metabolism was “metabolite_detected”.

Q: And the Retention_time [4]?
A: Its Retention_time is 21 min.

Q: And the Drug metabolism [20]?
A: The Drug metabolism was “metabolite_detected”.

Q: And the Drug metabolism [21]?
A: Its Drug metabolism is “metabolite_detected”.

Q: What about the Drug metabolism [22] of the same molecule?
A: The Drug metabolism was “metabolite_detected”.

Q: What about the Drug metabolism [23] of the same molecule?
A: The Drug metabolism was “metabolite_detected”.

Q: What about the pKa [11] of the same molecule?
A: The pKa was 10.9.

Q: What about the Drug metabolism (Serum [24]) of the same molecule?
A: The Drug metabolism was “metabolite_detected”.

Q: And the Drug metabolism [25]?
A: The Drug metabolism was “metabolite_notdetected”.

Q: What about the Drug metabolism [26] of the same molecule?
A: The Drug metabolism was “metabolite_detected”.

Q: What about the metabolised at 24 h, 5000 µM [27] of the same molecule?
A: Its metabolised at 24 h, 5000 µM is 35%.

Q: With `CC(C)C[C@H](N)C(=O)NCCCS(=O)(=O)Oc1ccc(Cl)c2cccnc12` as the molecule, how does the “inhibition (INH)” value [2] read?
A: Its value is “Active”.

Q: Which Drug metabolism [28] does the source give for `Oc1ccc(Cl)cc1` [PARACHLOROPHENOL] here?
A: The Drug metabolism was “metabolite_detected”.

Q: Which results are given for `O=S1(=O)CCCN1`?
A: Drug metabolism [28]: metabolite_detected; Drug metabolism [6]: metabolite_detected; Drug metabolism [1]: metabolite_detected; Drug metabolism [7]: metabolite_detected; Drug metabolism [14]: metabolite_detected
